Measured values pooled from the literature.
Each line is one published result; the experiments were not run side by side. Values after ≈ are worked out from the molar mass of the structure shown.
Organism: Streptococcus pneumoniae
Observed: microbial growth

SMILES	assay	system	setting	MIC
O=[N+]([O-])c1ccc(O)c2ncccc12	broth dilution	ATCC49619		8 µg/mL (≈ 42.1 µM)
CN(C)c1cc(NC(=O)CNC(C)(C)C)c(O)c2c1C[C@H]1C[C@H]3[C@H](N(C)C)C(O)=C(C(N)=O)C(=O)[C@@]3(O)C(O)=C1C2=O		157E		< 0.06 µg/mL
O=c1[nH]cc(F)c(=O)[nH]1	broth dilution		24 h	0.125 µg/mL (≈ 0.961 µM)
O=C1NC(=S)S/C1=C\c1ccc(-c2ccc(N(c3ccccc3)c3ccccc3)cc2)c2ccccc12	broth dilution	ATCC49619		1000 µg/mL (≈ 1940 µM)
CN(C)[C@@H]1C(O)=C(C(N)=O)C(=O)[C@@]2(O)C(O)=C3C(=O)c4c(cc5ccc(CN6CC(C#N)C6)cc5c4O)C[C@H]3C[C@@H]12	broth dilution	ATCC49619		0.5 µg/mL (≈ 0.895 µM)
N=C(N)NN=Cc1ccc(OC/C=C\COc2ccc(C=NNC(=N)N)cc2)cc1		D39	16 h	≤ 3 µg/mL
O=C(O)CN1C(=O)/C(=C/c2c3ccccc3c(-c3ccc(N(c4ccccc4)c4ccccc4)cc3)c3ccccc23)NC1=S	broth dilution	ATCC49619		> 1000 µg/mL
CN(C)[C@@H]1C(O)=C(C(N)=O)C(=O)[C@@]2(O)C(O)=C3C(=O)c4c(cc5ccc(-c6ccccc6)cc5c4O)C[C@H]3C[C@@H]12	broth dilution	ATCC49619		32 µg/mL (≈ 59.2 µM)
COc1cc(Cc2cnc(N)nc2N)cc(OC)c1OC	broth dilution		24 h	0.25 µg/mL (≈ 0.861 µM)
C[C@@H](O)[C@H]1C(=O)N2C(C(=O)O)=C(S[C@@H]3CN[C@H](C(=O)N(C)C)C3)[C@H](C)[C@H]12	broth dilution	ATCC49619		0.25 µg/mL (≈ 0.652 µM)
O=C1NC(=S)N/C1=C\c1ccc(-c2ccc(N(c3ccccc3)c3ccccc3)cc2)cc1	broth dilution	ATCC49619		> 1000 µg/mL
CN(C)c1ccc(O)c2c1C[C@H]1C[C@H]3[C@H](N(C)C)C(O)=C(C(N)=O)C(=O)[C@@]3(O)C(O)=C1C2=O		157E		< 0.06 µg/mL
O=C1NC(=S)S/C1=C\c1ccc(-c2ccc(N(c3ccccc3)c3ccccc3)cc2)cc1	broth dilution	ATCC49619		1000 µg/mL (≈ 2150 µM)
CN(C)[C@@H]1C(O)=C(C(N)=O)C(=O)[C@@]2(O)C(O)=C3C(=O)c4c(cc5cc(N)ccc5c4O)C[C@H]3C[C@@H]12	broth dilution	ATCC49619		1 µg/mL (≈ 2.09 µM)
